The record followed here is ChEMBL document CHEMBL1142929, “The use of aminoglycoside derivatives to study the mechanism of aminoglycoside 6'-N-acetyltransferase and the role of 6'-NH2 in antibacterial activity” (2007).

The structures appear in SMILES notation. Active and inactive are the calls of the source.

The test system of one assay is Staphylococcus aureus. Kind of assay: Antibacterial activity against Staphylococcus aureus at 30 ug/disc […]. In kind it is functional, organism-based. The settings on record: in the assay text read “paper disc method” for “dilution method”. A digest of the protocol:
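Disc diffusion on LB solid medium with 30 µg compound per paper disc; growth inhibition of the S. aureus strain (sensitive to usual antibiotics) scored visually.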

For the next assay, the system named is Enterococcus faecium. Kind of assay: Inhibition of Enterococcus faecium aminoglycoside 6'-N-acetyltransferase.
Assay [1] has as its system Escherichia coli. Kind of assay: Antibacterial activity against kanamycin-resistant Escherichia coli JR66 at 30 ug/disc […]. In kind it is functional, organism-based.
The subject of assay [2] is Escherichia coli. Kind of assay: Antibacterial activity against kanamycin-resistant Escherichia coli JR67 at 30 ug/disc […]. The assay is classed as functional, organism-based.
Assay [3] has as its system Escherichia coli. The assay can be described thus: Antibacterial activity against kanamycin-resistant Escherichia coli pETAACWT at 30 ug/disc […]. In kind it is functional, organism-based.
Assay [4] has as its system Escherichia coli. The assay can be described thus: Antibacterial activity against gentamycin-resistant Escherichia coli JR88 at 30 ug/disc […]. The assay is classed as functional, organism-based.
Assay [5] has as its system Escherichia coli. The assay can be described thus: Antimicrobial activity against Escherichia coli MG1655 by dilution method. The assay is classed as functional. A digest of the protocol:
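MIC by standard broth dilution: overnight MG1655 cultures in LB (aminoglycoside-sensitive strain) diluted 100-fold, growth read as OD at 600 nm.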

For assay [6], the system named is Escherichia coli. The assay can be described thus: Antibacterial activity against kanamycin-resistant Escherichia coli pSF815A-1 at 30 ug/disc […]. The assay is classed as functional, organism-based.

On to `[N-]=[N+]=NCC(=O)NC[C@H]1O[C@H](O[C@H]2[C@H](O)[C@@H](O)[C@H](N)C[C@@H]2N)[C@H](N)[C@@H](O)[C@@H]1O`, for which the result with Staphylococcus aureus, with Enterococcus faecium, with Escherichia coli [1], with Escherichia coli [2], in the assay with Escherichia coli [3] and in the assay with Escherichia coli [4] was inactive.

What is called MIC is the smallest concentration in the dilution series that meets the test's criterion for growth inhibition. A higher MIC goes with a less susceptible organism. `N[C@H]1[C@@H](O[C@H]2[C@H](O)[C@@H](O)[C@H](N)C[C@@H]2N)O[C@H](CNC(=O)CO)[C@@H](O)[C@@H]1O`: the result in the assay on Staphylococcus aureus, in the assay on Enterococcus faecium, in the assay on Escherichia coli [1], in the assay on Escherichia coli [2], in the assay with Escherichia coli [3] and in the assay on Escherichia coli [4] was inactive. Moreover, the MIC against Escherichia coli [5] is < 25 µg/mL.

For `N[C@H]1[C@@H](O[C@H]2[C@H](O)[C@@H](O)[C@H](N)C[C@@H]2N)O[C@H](CNC(=O)CS)[C@@H](O)[C@@H]1O`, the result in the assay with Staphylococcus aureus, with Enterococcus faecium, in the assay with Escherichia coli [1], in the assay with Escherichia coli [2], with Escherichia coli [3] and in the assay on Escherichia coli [4] was inactive.

In the case of `C#CCC(=O)NC[C@H]1O[C@H](O[C@H]2[C@H](O)[C@@H](O)[C@H](N)C[C@@H]2N)[C@H](N)[C@@H](O)[C@@H]1O`, the outcome in the assay with Staphylococcus aureus, in the assay with Enterococcus faecium, in the assay on Escherichia coli [1], in the assay with Escherichia coli [2], with Escherichia coli [3] and in the assay with Escherichia coli [4] was inactive.

`N[C@H]1[C@@H](O[C@H]2[C@H](O)[C@@H](O)[C@H](N)C[C@@H]2N)O[C@H](CNC(=O)Cc2cccc3ccccc23)[C@@H](O)[C@@H]1O`: the outcome with Staphylococcus aureus, with Enterococcus faecium, in the assay with Escherichia coli [1], in the assay with Escherichia coli [2], with Escherichia coli [3] and in the assay on Escherichia coli [4] was inactive.

As to `N[C@H]1[C@@H](O[C@H]2[C@H](O)[C@@H](O)[C@H](N)C[C@@H]2N)O[C@H](CNC(=O)c2ccccc2)[C@@H](O)[C@@H]1O`, the outcome in the assay on Staphylococcus aureus, in the assay on Enterococcus faecium, in the assay with Escherichia coli [1], in the assay with Escherichia coli [2], in the assay with Escherichia coli [3] and with Escherichia coli [6] was inactive. In addition, the outcome with Escherichia coli [4] was inactive.

For the compound `NCCC(=O)NC[C@H]1O[C@H](O[C@H]2[C@H](O)[C@@H](O)[C@H](N)C[C@@H]2N)[C@H](N)[C@@H](O)[C@@H]1O`, the result with Staphylococcus aureus, in the assay with Enterococcus faecium, with Escherichia coli [1], in the assay on Escherichia coli [2], in the assay on Escherichia coli [3] and in the assay on Escherichia coli [4] was inactive.

Regarding `NC[C@H]1O[C@H](O[C@H]2[C@H](O)[C@@H](O)[C@H](N)C[C@@H]2N)[C@H](N)[C@@H](O)[C@@H]1O` [NEAMINE], the MIC in the assay with Escherichia coli [5] is < 6.25 µg/mL.

On to `NCC(=O)NC[C@H]1O[C@H](O[C@H]2[C@H](O)[C@@H](O)[C@H](N)C[C@@H]2N)[C@H](N)[C@@H](O)[C@@H]1O`, for which the result with Staphylococcus aureus, with Enterococcus faecium, with Escherichia coli [1], with Escherichia coli [2], with Escherichia coli [3] and in the assay with Escherichia coli [4] was inactive. The MIC against Escherichia coli [5] is < 50 µg/mL.
